The list is not random: actives were taken first. Their share in the collection is about 1.9%.
Tn6 DDE FP = inhibitors of Tn6 peptide binding to fibrin DD(E), primary screen, biochemical, fluorescence polarization, human fibrin, Tn6 probe; Fibrinogen beta chain (Homo sapiens), P02675; Fibrin DD(E) TRITC-Tn6 fluorescence polarization displacement; inhibition, % at 8.3 µM; actives 0.21% (n = 370,000); AID 720509, 2013;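 active means inhibition above a per-campaign cutoff: mean of compounds within control limits plus 3 SD, cut at about 15% in these data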;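 further: 0% = median of all compound wells on the plate and 100% = blocking peptide control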
MBD2 inh = inhibitors of MBD2 binding to methylated DNA, primary screen, biochemical, TR-FRET, DNA-binding domain, human. Methyl-CpG-binding domain protein 2 (Homo sapiens), Q9UBB5. MBD2 binding to methylated oligonucleotide. inhibition, % at 4.4 µM. actives 0.31% (n = 370,000); in the data active means inhibition above about 13%
LEDGF integ inh = blockers of LEDGF/p75-dependent integrase strand transfer – biochemical, TR-FRET, high throughput, primary screen; HIV-1 integrase (with human LEDGF/p75); inhibition, % at 3.7 µM; TR-FRET IN-LEDGF/p75 DNA integration, Eu/Cy5; actives 0.64% (n = 370,000);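 active means inhibition above the screen-wide mean plus 3 SD, cut at about 13% in these data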;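 further: signal is the Cy5 over europium emission ratio at 671 and 618 nm; 0% = plate median of compound wells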
Tn7 DDE FP = inhibitors of Tn7 peptide binding to fibrin DD(E), primary screen, biochemical, fluorescence polarization, human fibrin, Tn7 probe; FP displacement of FITC-Tn7 peptide from fibrin DD(E); 0% = median of compound wells per plate; inhibition, % at 8.3 µM; actives 0.13% (n = 370,000); AID 720508, 2013;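 active means inhibition above the mean of compounds falling within the control limits plus 3 SD of them, cut at about 14% in these data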;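 further: 0% = plate median of compound wells and 100% = 10 µM Aha-Tn7 peptide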
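Assay system: human fibrin DD(E) protein / Input: 2 µM fibrin DD(E) / Benchmarks: high control of 10 µM Aha-Tn7 peptide / Measured by: fluorescence polarization of the labelled Tn7 tracer / Medium: Tris buffer with calcium and detergent, pH 7.8 / Timing: 10 min compound pre-incubation, 3 h probe incubation at room temperature / Repeats: one replicate per compound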
TDP2 inh = human TDP2 enzyme inhibitors, primary screen, biochemical, epi absorbance, recombinant enzyme; Tyrosyl-DNA phosphodiesterase 2 (Homo sapiens), O95551; T5PNP hydrolysis, p-nitrophenol absorbance 415 nm; inhibition, % at 12.8 µM; actives 0.34% (n = 370,000);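 active means inhibition above the mean of all tested compounds plus 3 SD, set per campaign, cut at about 25% in these data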;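 further: 0% = DMSO with enzyme and 100% = buffer with substrate but no TDP2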
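test system = human TDP2 enzyme | input = TDP2 enzyme at 120 nM final | medium = 50 mM Tris-HCl pH 7.5 with Mg2+, KCl, DTT, BSA | also added = T5PNP substrate, 5 mM | times = 2 h at 37 °C | technique = epi absorbance | benchmarks = high control without enzyme, low control DMSO plus TDP2 | replication = each compound tested once, singlicate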
UHRF1 MBD2 ctr = UHRF1 methylated DNA binding inhibitors, primary screen, counter-screen for MBD2 inhibitor project, biochemical, TR-FRET, human UHRF1, single concentration. E3 ubiquitin-protein ligase UHRF1 (Homo sapiens), Q96T88. UHRF1 binding to methylated oligo. inhibition, % at 4.4 µM. actives 0.75% (n = 370,000); in the data active means inhibition above about 21%;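 further: UHRF1 SRA domain binding a hemimethylated CpG hairpin DNA probe; 0% = median of test compound wells and 100% = reference inhibitor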
Target sequence (Q96T88 whole entry, looked up, the tested form may be a part): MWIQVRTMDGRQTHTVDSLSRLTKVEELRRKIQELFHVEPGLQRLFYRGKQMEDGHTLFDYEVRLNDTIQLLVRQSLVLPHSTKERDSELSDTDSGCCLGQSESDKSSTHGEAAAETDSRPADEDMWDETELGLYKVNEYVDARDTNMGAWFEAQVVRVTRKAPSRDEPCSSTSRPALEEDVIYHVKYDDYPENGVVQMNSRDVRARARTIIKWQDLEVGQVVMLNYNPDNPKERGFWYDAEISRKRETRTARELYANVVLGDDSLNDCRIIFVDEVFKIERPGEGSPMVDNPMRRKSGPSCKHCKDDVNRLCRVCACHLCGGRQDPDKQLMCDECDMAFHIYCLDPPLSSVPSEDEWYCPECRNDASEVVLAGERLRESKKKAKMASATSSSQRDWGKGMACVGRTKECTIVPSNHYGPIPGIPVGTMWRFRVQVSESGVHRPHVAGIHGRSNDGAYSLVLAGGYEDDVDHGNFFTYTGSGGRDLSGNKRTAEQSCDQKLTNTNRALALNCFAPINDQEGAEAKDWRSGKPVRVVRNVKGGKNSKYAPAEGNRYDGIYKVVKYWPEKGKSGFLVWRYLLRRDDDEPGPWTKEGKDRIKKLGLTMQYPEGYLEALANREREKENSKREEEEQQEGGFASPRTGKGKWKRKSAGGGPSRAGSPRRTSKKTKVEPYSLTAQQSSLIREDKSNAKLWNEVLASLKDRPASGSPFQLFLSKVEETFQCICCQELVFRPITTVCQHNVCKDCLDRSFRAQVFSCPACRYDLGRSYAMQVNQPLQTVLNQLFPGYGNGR
* = called active by the depositor.

SMILES	Tn6 DDE FP	MBD2 inh	LEDGF integ inh	Tn7 DDE FP	TDP2 inh	UHRF1 MBD2 ctr
O=C(N/N=C/c1ccc(OC(F)F)cc1)c1ccc(CSc2nc3ccccc3[nH]2)cc1	-9	13	-1	-3	-6	25*
O=C(Nc1ccc(F)c(F)c1)C1CCN(S(=O)(=O)c2cccs2)CC1	-5	4	-8	1	-10	31*
CCOc1cc(N2CCOCC2)c(OCC)cc1NC(=O)C(C)C	2	2	-7	3	-8	0
COC(=O)[C@]12C[C@H](CC(=O)N3CCN(C(=O)c4ccco4)CC3)C(=O)N(Cc3ccc4c(c3)OCO4)C1=C[C@H](C(C)(C)C)O[C@@H]2C	3	1	-3	-1	0	2
C[C@H]1CN(C(=O)OC(C)(C)C)CCN1c1ccc(N2CC[C@@H](O)C2)c(C#N)c1	-4	-7	1	-4	-1	-5
O=C(CCSc1ccccc1)NC1CCCCCC1	-2	2	-2	4	4	1
COc1cccc(NC(=O)N2CCC(NC(=O)C3CCCCC3)CC2)c1	6	6	0	-1	-4	-2
COC(=O)c1ccc2nc(-c3ccc(C#N)cc3)c(Cc3ccsc3)n2c1	-3	5	0	-2	2	22*
O=C(c1nc(SCc2ccc([N+](=O)[O-])cc2)n2ccccc12)C(F)(F)F	2	1	0	-1	-5	24*
O=C(O)c1ccc2nc(-c3ccccc3)c(-c3ccccc3)nc2c1	1	0	6	-6	-2	0
CC(COc1ccc(C#N)cc1)CN1CCC(C(O)(c2ccccc2)c2ccccc2)CC1 (centres undefined)	1	2	-2	9	6	-1
CCN(CC)CCNC(=O)c1cc(-c2ccco2)nc2ccccc12	6	0	4	0	2	-5
CN(C)C(=O)[C@H]1C[C@H]1[C@@H](O)[C@H](CO)NC(=O)[C@H](Cc1ccccc1)NC(=O)OC(C)(C)C	4	12	11	-4	14	28*
CCOC(=O)[C@@]12CCCC3=C1N(CCC3)C(=O)[C@H]2CC(=O)N1CCSCC1	-7	6	4	3	6	0
O=C(NN1C(=O)/C(=C\c2cccnc2)SC1=S)c1ccco1	2	10	5	-2	0	47*
Cc1nn(C)c(C)c1N1C(=O)c2cccc3c(Br)ccc(c23)C1=O	0	0	-2	3	4	22*
CCN(C[C@H]1N[C@@](C)(C(=O)OC)[C@H]2C(=O)N(C)C(=O)[C@@H]12)S(=O)(=O)c1ccc(C(F)(F)F)cc1	-3	5	8	3	-13	22*
COc1ccc(C2(C(=O)Nc3ccc(S(=O)(=O)Nc4nc(C)cc(C)n4)cc3)CCCC2)cc1OC	3	5	4	5	1	43*
O=C(NCC1CCCO1)c1cccnc1NCc1ccc(F)cc1 (centres undefined)	-8	-4	1	-3	1	3
COC(=O)c1ccc2nc(C3CCCCC3)c(CC(C)(C)C)n2c1	-5	0	-4	4	-5	21*
CCOc1ccc(CCN2C(=S)N([C@@H](Cc3ccc(O)cc3)CN3CCC[C@@H]3CN3C(=S)NC[C@@H]3CC(C)C)C[C@@H]2Cc2ccccc2)cc1	-8	-2	5	0	3	-4
COc1ccc(Cn2c(C)nc3c(c2=O)c2nc4ccccc4nc2n3Cc2ccco2)cc1	1	18*	14*	0	0	17
Cc1cc(S(=O)(=O)N2CCCOC2CNC(=O)C(=O)NCc2ccco2)ccc1F (centres undefined)	4	-4	0	-2	-4	56*
COc1cccc(CC(NC(C)=O)C(=O)NC2CCN(c3c(Cc4ccccc4)c(C)nc4ncnn34)CC2)c1 (centres undefined)	-6	7	0	-4	7	26*
COC(=O)[C@@H]1CCCN1Cc1nc(Cc2ccc(OC)c(OC)c2)no1	0	-2	1	0	-4	33*
SMILES	Tn6 DDE FP	MBD2 inh	LEDGF integ inh	Tn7 DDE FP	TDP2 inh	UHRF1 MBD2 ctr
CC(C)NC(=O)N(C)C[C@@H]1Oc2c(NS(=O)(=O)c3ccccc3)cccc2C(=O)N([C@@H](C)CO)C[C@@H]1C	3	0	-1	-5	-1	0
O=C1NCCN(CC2CCN(CCc3ccc(Cl)c(Cl)c3)CC2)C1=O	-2	11	8	8	4	24*
C=CCN=C1NC(c2cccc(F)c2)C(C(=O)OC)=C(C)N1C (centres undefined)	0	-4	2	0	7	-1
CN(C)CCNC(=O)c1sc2cccc(F)c2c1Cl	3	-9	5	3	-15	-5
CN(C)c1ccccc1C(=O)N1CCCC(C(=O)c2ccc3ccccc3c2)C1 (centres undefined)	0	-1	-9	5	-17	1
O=Cc1cccc(OCc2cn(CC(=O)c3ccc(O)cc3)nn2)c1	6	12	3	4	6	24*
Nc1[nH]c(C(=O)c2ccccc2)c(-c2ccc(Cl)cc2)c1C(=O)c1c[nH]c2ccccc12	0	-2	-4	6	7	-1
O=C(O)c1ccc(NC(=O)c2cccc(S(=O)(=O)Nc3ccc(C(=O)O)cc3)c2)cc1	5	7	-2	-3	-7	2
O=C(O)C1Nc2c(C(F)(F)F)ccc(Cl)c2C2C=CCC12 (centres undefined)	6	-5	6	10	2	-1
CCOC(=O)CN1C(=O)[C@]2(OCCC=C[C@H]2C)c2c(Br)cccc21	-6	0	3	-7	2	0
Cn1c(NC(=O)/C=C\c2ccccc2)cc(=O)n(C)c1=O	-3	0	0	9	-12	26*
COc1ccccc1NC(=O)CSc1nc(O)c(Cc2ccccc2)c(=O)[nH]1	2	-3	2	-2	3	-1
CCOC(=O)COc1ccc(S(=O)(=O)N2CCN(c3ccccc3F)CC2)cc1	-13	11	0	5	-3	5
COc1ccccc1Cc1c(C(C)(C)C)nc2ccc(C)cn12	5	2	-2	4	6	23*
CCCCS(=O)(=O)N1CCCc2nc(-c3ccc(Br)cc3)ccc21	3	0	2	1	-1	0
CCOC(=O)COc1ccc(S(=O)(=O)N2CCN(c3ccc(OC)cc3)CC2)cc1	0	8	0	1	-4	37*

Screening data: PubChem, The Scripps Research Institute Molecular Screening Center
